Assay outcomes (PubChem)
In the library only some 5.8% were active in any assay of this set; here they are far more common.
WT yeast gro inh: growth inhibition of WT yeast, mitochondrial fusion screen; mitochondrial fusion phenotypic screen, WT strain; inhibition, % at 10 µM; actives 2.1% (n = 190,000); in the data active = inhibition above about 58%; tested in S. cerevisiae
NCF1 inh: p47phox (human) inhibition; P14598; p47phox/p22phox peptide binding, fluorescence polarization, 2 h; inhibition, % at 24.7 µM; actives 0.53% (n = 220,000);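 active = inhibition above about 30%, limit read from the data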
ROMK mod: modulates human ROMK potassium channel activity; P48048; Tet-inducible ROMK, thallium flux fluorescence; actives lie on both sides; B-score at 10 µM; actives 2% (n = 130,000); AID 1918;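 active = signal ratio slope over the read window, or its plate-corrected B-score, at least 3 SD from the plate mean, either direction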;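 note: B-score of the F/F0 ratio slope over 7 to 12 s after thallium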
RBBP9 inh: blocks human serine hydrolase RBBP9; O75884; recombinant RBBP9, FP-Rh probe fluorescence polarization; inhibition, % at 7.94 µM; actives 0.2% (n = 220,000); AID 1515;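 active = inhibition above the campaign mean of all tested compounds plus 3 SD, cut at about 14% in these data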
Target sequence (O75884 whole entry, looked up): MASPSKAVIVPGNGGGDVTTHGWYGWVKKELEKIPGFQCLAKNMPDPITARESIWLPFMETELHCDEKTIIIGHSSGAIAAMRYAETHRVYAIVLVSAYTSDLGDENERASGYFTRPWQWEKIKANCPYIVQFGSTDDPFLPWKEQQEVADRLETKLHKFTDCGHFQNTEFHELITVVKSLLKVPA
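Test system: recombinant human RBBP9. Quantity: 2.5 µM RBBP9 dispensing solution, before mixing. Detection: FP readout at 525/598 nm. Reagent: Serine-hydrolase probe FP-Rh, 375 nM pre-mixing. Measure: % inhibition. Control set: DMSO-treated enzyme wells and wells lacking RBBP9. Buffer or medium: Tris-NaCl-Pluronic buffer, pH 8.0. Times: preincubation 30 min plus labeling 45 min at 25 °C.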
14-3-3 Bad PPI: disrupts binding of bovine 14-3-3 zeta to phospho-Bad peptide | P63103 | TR-FRET 14-3-3zeta/Dy647-pBad peptide displacement, 1 h | inhibition, % at 21.7 µM | actives 0.71% (n = 220,000) | AID 781;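 active = inhibition above about 70%, limit read from the data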
Target sequence (P63103 whole entry, looked up): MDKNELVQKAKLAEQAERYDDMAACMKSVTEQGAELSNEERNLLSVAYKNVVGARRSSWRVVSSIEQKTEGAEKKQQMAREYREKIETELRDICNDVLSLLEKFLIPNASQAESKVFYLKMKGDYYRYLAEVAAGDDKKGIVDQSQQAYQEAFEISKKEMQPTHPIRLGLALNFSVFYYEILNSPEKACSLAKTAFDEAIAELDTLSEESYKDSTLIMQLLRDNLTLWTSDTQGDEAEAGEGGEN
KCC2 mod: KCC2 (human) Cl- transport modulation; Q9H2X9; KCC2 cells, thallium flux FluoZin-2 fluorescence; B-score of Tl+ flux slope (higher = more flux/activation; lower = inhibition) at 10 µM; actives 2.2% (n = 190,000); AID 1456;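 active = thallium flux slope and its plate-corrected score both differing from the plate sample mean at a set confidence after two filtering rounds, in either direction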;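 note: slope of fluorescence scaled to starting intensity during 10 to 20 s after thallium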
KCC2 sec1: confirmation of human KCC2 transport modulators. shares compounds with KCC2 mod. normalised thallium flux (F/F0 slope) at 10 µM. HEK293-KCC2, thallium flux, FluoZin2 fluorescence; active compounds read high. actives 15% (n = 3,700);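 active = thallium flux slope above the same plate's solvent-only control mean plus 3 SD; inconclusive = the two replicate wells disagree; inactive = no significant difference from solvent-only control wells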
KCC2 bumet counter: thallium flux despite bumetanide block in KCC2 cells, secondary assay 3; shares compounds with KCC2 mod; HEK293-KCC2 + bumetanide/ouabain, thallium flux FluoZin2; active compounds read high; normalized thallium flux at 10 µM; actives 49% (n = 3,700);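 active = thallium entry rate above the same plate's blocked-transporter control wells by more than 3 SD; inconclusive = the two repeat wells disagree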;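 note: raw slope of fluorescence over initial fluorescence between 10 and 20 s after thallium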
KCC2 secondary2: KCC2 (human) modulation, second secondary assay. AID 1715. normalized thallium flux at 10 µM. actives 23% (n = 3,700). HEK293-KCC2, thallium flux FluoZin2 fluorescence; actives lie on both sides; F/F0 rise rate, 10–20 s post-thallium. shares compounds with KCC2 mod;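 active = thallium flux slope more than 3 SD above or below the plate's solvent-only control mean, mostly below; inconclusive = the two repeat wells disagreed; inactive = no significant shift from solvent-only controls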
HEK293 Tl flux: counter-screen for KCC2 modulators: effect in parental HEK293 cells. shares compounds with KCC2 mod. thallium flux FluoZin2, ouabain; baseline-ratio fluorescence slope, 10–20 s after thallium. thallium flux rate (normalised fluorescence) at 10 µM. actives 46% (n = 3,700). AID 1716;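 active = thallium flux rate significantly above the same plate's solvent-only control wells, beyond their mean plus 3 SD; inconclusive = the two replicate wells gave conflicting results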
KCC2 retest ouab: KCC2 (human) modulation, ouabain retest. shares compounds with KCC2 mod. HEK293-KCC2, thallium flux FluoZin2 fluorescence; bidirectional: low = inhibitor, high = activator. raw Tl+ flux slope (below DMSO = inhibition, above = activation) at 10 µM. actives 48% (n = 3,700). AID 1717;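 active = thallium flux slope beyond 3 SD from same-plate DMSO control mean in most replicates, usually higher, sometimes lower; inconclusive = repeat tests gave conflicting results; inactive = no significant difference from controls in most replicates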;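 note: slope of initial-normalized fluorescence between seconds 10 and 20 after thallium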
HEK293 Tl flux2: parental HEK flux effect, counter-screen 2; HEK293 parental, thallium flux FluoZin-2 fluorescence slope; shares compounds with KCC2 mod; thallium flux slope at 10 µM; actives 33% (n = 3,700);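 active = thallium flux slope above the same plate's solvent-control mean plus 3 SD in both duplicate wells; inconclusive = duplicate wells that disagreed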;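 note: run without ouabain in cells lacking the KCC2 cotransporter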
A number is an active result; n = inactive; u = inconclusive; x = no result given.

SMILES	WT yeast gro inh	NCF1 inh	ROMK mod	RBBP9 inh	14-3-3 Bad PPI	KCC2 mod	KCC2 sec1	KCC2 bumet counter	KCC2 secondary2	HEK293 Tl flux	KCC2 retest ouab	HEK293 Tl flux2
COc1cccc(CNC(=O)CCSCc2ccccc2F)c1	n	n	n	n	n	n	x	x	x	x	x	x
Cc1cc(C(=O)O)ccc1-c1ccc(/C=C2\NC(=O)N(Cc3ccccc3Cl)C2=O)o1	n	n	n	n	n	n	x	x	x	x	x	x
CCC1=NN2C(=N)/C(=C/c3cc(C)n(Cc4ccccc4)c3C)C(=O)N=C2S1	x	n	x	n	n	n	x	x	x	x	x	x
S=C(Nc1ccccn1)Nc1ccccc1Cl	n	x	n	n	n	5	n	0.014	n	0.0082	u	n
CCN(CC)CCCNC(=O)c1cn(CCOC)c(=O)c2c1c1ccccc1n2C	n	n	x	n	n	x	n	u	n	n	n	n
CN(CC(=O)Nc1cc(S(=O)(=O)N2CCCC2)ccc1Cl)Cc1cccs1	x	n	x	n	n	-5.3	u	n	n	n	0.014	n
O=C(NC(=S)NNC(=O)c1ccccc1O)c1ccco1	n	n	x	n	n	3.5	n	0.013	n	u	u	n
Clc1c(Cl)c(Cl)c2n[nH]nc2c1Cl	x	n	x	n	n	-6.68	u	n	u	0.00337	0.013	0.00736
O=C(Cc1ccc(-n2cccc2)cc1)N1CCN(c2ccccc2F)CC1	n	n	x	n	n	-6.8	n	n	n	n	0.016	n
N#Cc1c(-c2ccccc2Cl)c2c([nH]c1=O)-c1ccccc1OC2	x	n	x	n	n	n	x	x	x	x	x	x
CN(Cc1ccccc1)C(=O)COC(=O)c1cc(NS(=O)(=O)c2cccs2)ccc1O	n	n	n	n	n	-3.5	n	n	0.022	n	n	n
O=C(COC(=O)c1cc(NS(=O)(=O)c2cccs2)ccc1O)Nc1ccccc1	x	n	x	n	n	n	x	x	x	x	x	x
CC(C)(C)c1cc(C(=O)NNC(=O)c2ccc(C(F)(F)F)cc2)no1	x	n	x	n	n	64.3	0.0283	0.0828	u	0.0406	0.0452	0.0215
COC(=O)c1ccc(-c2n[nH]c(=O)c3ccccc23)cc1	n	n	x	n	n	n	x	x	x	x	x	x
COc1ccc(Br)cc1CSC(=N)N	n	n	n	n	n	n	x	x	x	x	x	x
CCN(CC)c1ccc(C(=O)OCC(=O)N(C)Cc2ccccc2)cc1	n	n	n	n	n	-4.12	n	n	n	n	0.0145	n
CN(C)c1nc(-c2ccccc2)nc(-c2ccc(Cl)cc2)c1C#N	n	n	n	n	n	n	x	x	x	x	x	x
O=C1c2cccc3c([N+](=O)[O-])ccc(c23)C(=O)N1CCc1ccccn1	x	n	n	n	n	n	x	x	x	x	x	x
O=C(Nc1ccc(Cl)cc1)N1CCN(c2ccccc2)CC1	n	n	x	n	n	n	x	x	x	x	x	x
COc1ccc(NC(=S)N2CCC(N(C)CC3CCCO3)CC2)cc1Cl (stereo unspecified)	n	n	n	n	n	n	x	x	x	x	x	x
